From ChEMBL document CHEMBL5137045, “Discovery of 2-(furan-2-ylmethylene)hydrazine-1-carbothioamide derivatives as novel inhibitors of SARS-CoV-2 main protease” (Eur J Med Chem, 2022)
pIC50, pKd: −log10 of the molar value. Activity calls are given as the source filed them. The rule behind the calls is not given here.

Experiments:
[1] = biological target: Replicase polyprotein 1ab (Severe acute respiratory syndrome coronavirus 2) (UniProt P0DTD1); test: Inhibition of SARS CoV-2 main protease at 50 uM using DABCYL-KTSAVLQSGFRKM-E(EDANS)-NH2 as substrate preincubated for 30 mins followed by substrate addition and measured after 20 mins relative to control; details: time 50.0 min
In short: (§1)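 FRET protease assay in 40 mM PBS, 100 mM NaCl, 1 mM EDTA, 0.1% Triton, pH 7.3. M^pro (0.5 μM) was preincubated with inhibitor 30 min at room temperature, then 20 μM substrate was added. Cleavage fluorescence (ex 360/em 460 nm) was read for 20 min. This covers preliminary screening and IC50; IC50 from Hill1 fit.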

[2] = biological target: T1, Replicase polyprotein 1ab (Severe acute respiratory syndrome coronavirus 2, UniProt P0DTD1); test: Inhibition of SARS CoV-2 main protease using DABCYL-KTSAVLQSGFRKM-E(EDANS)-NH2 as substrate preincubated for 30 mins followed by substrate addition and measured after 20 mins
Procathepsin L = Procathepsin L (Homo sapiens, UniProt P07711); test: Inhibition of human Cathepsin L using Ac-FR-AFC as fluorescent substrate preincubated for 15 mins followed by substrate addition and measured after 30 mins by fluorescent microplate reader analysis
Procathepsin L, sequence (P07711 whole entry): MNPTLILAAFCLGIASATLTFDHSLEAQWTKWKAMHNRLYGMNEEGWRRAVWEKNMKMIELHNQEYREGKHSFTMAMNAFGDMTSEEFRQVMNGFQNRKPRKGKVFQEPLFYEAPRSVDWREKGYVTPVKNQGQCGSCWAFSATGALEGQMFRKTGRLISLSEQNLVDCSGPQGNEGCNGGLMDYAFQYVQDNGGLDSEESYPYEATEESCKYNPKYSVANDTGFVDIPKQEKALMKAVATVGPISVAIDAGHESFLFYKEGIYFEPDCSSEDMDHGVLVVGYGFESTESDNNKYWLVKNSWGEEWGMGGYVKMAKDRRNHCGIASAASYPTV

MDCK = test: Cytotoxicity against MDCK cells assessed as reduction in cell viability incubated for 48 hrs by MTT assay; type: toxicity, cell-based, Canis lupus familiaris; details: dog
In short: (§2)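 MTT viability assay. Vero cells were kept in MEM and MDCK cells in DMEM, each with 10% FBS and 100 U/mL penicillin/streptomycin, humidified, 5% CO2. Cells were seeded, incubated 18 h, then given compound; vehicle served as blank.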

[3] = biological target: Replicase polyprotein 1ab (Severe acute respiratory syndrome coronavirus 2) (UniProt P0DTD1); test: Non-competitive inhibition of SARS CoV-2 main protease using DABCYL-KTSAVLQSGFRKM-E(EDANS)-NH2 as substrate at varying concentrations preincubated for 3 hrs followed by substrate addition by Lineweaver-burk plot analysis
In short: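 Kinetics: 0.5 μM M^pro was preincubated 3 h with DMSO or inhibitor, then varying fluorogenic substrate concentrations started the reaction. Three replicates, curve-fitted.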

[4] = biological target: T1, Replicase polyprotein 1ab; test: Inhibition of SARS CoV-2 main protease using DABCYL-KTSAVLQSGFRKM-E(EDANS)-NH2 as substrate preincubated for 30 mins followed by substrate addition; in short: as §1
Vero = test: (§3) Cytotoxicity against African green monkey Vero cells assessed as reduction in cell viability measured after 48 hrs by MTT assay; type: toxicity, cell-based; details: chlorocebus sabaeus, vero, 48 h; in short: as §2
[5] = biological target: T1, Replicase polyprotein 1ab; test: Inhibition of SARS CoV-2 main protease using DABCYL-KTSAVLQSGFRKM-E(EDANS)-NH2 as substrate preincubated for 180 mins followed by substrate addition
In short: (§4)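 Time-dependence: M^pro was preincubated with various inhibitor concentrations for different times at room temperature before fluorogenic substrate addition. Activity was read as in the standard FRET assay.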

[6] = biological target: Replicase polyprotein 1ab (Severe acute respiratory syndrome coronavirus 2) (UniProt P0DTD1); test: Reversible inhibition of SARS CoV-2 main protease at 100 uM incubated for 180 mins by ultrafiltration assay
In short: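 Reversibility: 10 μM M^pro was incubated with 100 μM inhibitor for 180 min and split into four portions, each ultrafiltered a different number of times. Each round added an equal volume of assay buffer, 5 min, 4 °C, 12,000 rpm. Retained protease was diluted to 0.5 μM and assayed for activity; three replicates averaged.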

[7] = biological target: Replicase polyprotein 1ab (Severe acute respiratory syndrome coronavirus 2) (UniProt P0DTD1); test: Covalent binding affinity to SARS CoV-2 main protease at 15 uM incubated for 3 hrs by Quadrupole-TOF LC-MS/MS analysis
In short: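 Protease (2 μM) was co-incubated with 15 μM inhibitor on ice for 3 h. The complex was run on Q-TOF LC-MS/MS, and raw mass signal was deconvoluted to give total protein mass.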

[8] = biological target: T1, Replicase polyprotein 1ab; test: Inhibition of SARS CoV-2 main protease using DABCYL-KTSAVLQSGFRKM-E(EDANS)-NH2 as substrate preincubated for 5 mins followed by substrate addition; in short: as §4
[9] = as §3; type: toxicity, cell-based; details: chlorocebus sabaeus, Vero cells; in short: as §2
[10] = biological target: T1, Replicase polyprotein 1ab; test: Binding affinity to SARS-CoV-2 main protease assessed as dissociation constant by SPR analysis
In short: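 SPR with M^pro immobilised and an empty first flow channel as reference. Compounds were injected for 60 s at 0.2–100 μM for binding (50 μM for screening). Dissociation was followed for 100–200 s at 30 μL/min. […] K_D came from a 1:1 kinetic binding fit.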

SMILES	inhibition [1]	pIC50 [2]	further results
COc1ccc(-c2ccc(/C=N/NC(N)=S)o2)cc1OC	102%	5.24	–
Cc1cc(-c2ccc(/C=N/NC(=O)Cn3nnnc3N)o2)c([N+](=O)[O-])cc1C	86%	4.76	–
Cc1cc([N+](=O)[O-])c(-c2ccc(/C=N/NC(=O)c3nonc3N)o2)cc1Cl	70.9%	4.60	–
NC(=S)N/N=C/c1ccc(-c2ccc(O)c(C(=O)O)c2)o1	115%	5.04	–
NC(=S)N/N=C/c1ccc(-c2cccc(C(=O)O)c2)o1	85.1%	4.96	–
NC(=S)N/N=C/c1ccc(-c2ccc(Cl)c(C(=O)O)c2)o1	93.6%	4.60	–
NC(=O)c1ccc(-c2ccc(/C=N/NC(N)=S)o2)cc1	94.2%	5.40	–
NC(=S)N/N=C/c1ccc(-c2ccc(C(=O)O)c(O)c2)o1	102%	5.80	pIC50 (Procathepsin L): 4.79; CC50 (MDCK): > 100 µM; inhibition [3]: Active; pIC50 [4]: 5.21; CC50 (Vero): > 100 µM; pIC50 [5]: 6.07; inhibition [6]: Active; Activity [7]: Active; pIC50 [8]: 4.37
NC(=S)N/N=C/c1ccc(-c2cc(C(=O)O)ccc2Cl)o1	97.2%	5.00	–
Cc1cc(C(=O)O)ccc1-c1ccc(/C=N/NC(N)=S)o1	98.5%	5.33	–
NC(=S)N/N=C/c1ccc(-c2ccc([N+](=O)[O-])cc2)o1	81.1%	5.01	–
NC(=S)N/N=C/c1ccc(-c2ccc(C(=O)O)cc2F)o1	101%	5.09	–
NC(=S)N/N=C/c1ccc(-c2ccc(S(N)(=O)=O)cc2)o1	98.5%	5.27	–
NC(=S)N/N=C/c1cccc(-c2ccc(C(=O)O)cc2)c1	99.2%	5.26	–
NC(=S)N/N=C/c1ccc(-c2cccc(C(=O)O)c2Cl)o1	84.4%	4.39	–
Cc1c(NC(=S)N/N=C/c2ccc(-c3ccc([N+](=O)[O-])cc3)o2)c(=O)n(-c2ccccc2)n1C	95%	4.97	–
NC(=S)N/N=C/c1ccc(-c2ccc(C(=O)O)cc2)o1	89.4%	4.76	–
NC(=S)N/N=C/c1ccc(-c2ccc(F)nc2)o1	97.4%	5.06	–
NC(=S)N/N=C/c1ccc(-c2cccc([N+](=O)[O-])c2)o1	81.6%	5.09	–
NC(=S)N/N=C/c1ccc(-c2ccc3cccnc3c2)o1	92.3%	4.98	–
NC(=S)N/N=C/c1ccc(Cc2ccccc2)o1	100%	5.81	pIC50 (Procathepsin L): 5.09; CC50 (MDCK): > 100 µM; CC50 at 48 h [9]: 100 µM
Cc1ccc([N+](=O)[O-])cc1-c1ccc(/C=N/NC(=O)Cn2c3ccccc3c(=O)c3ccccc32)o1	22.5%	–	–
O=C(N/N=C/c1ccc([N+](=O)[O-])o1)c1ccc(O)cc1O	< 20%	–	–
NC(=S)N/N=C/c1cc(-c2ccc(C(=O)O)cc2)co1	90.9%	4.61	–
Nc1nonc1-c1nc2ccccc2n1CC(=O)N/N=C/c1ccc(-c2cccc(C(=O)O)c2)o1	65%	4.67	pKd [10]: 4.56
O=C(N/N=C/c1ccc(-c2ccc([N+](=O)[O-])cc2)o1)/C(=C\c1ccccc1O)NC(=O)c1ccccc1	38.3%	–	–

SMILES	inhibition [1]	pIC50 [2]	further results
N=C1S/C(=C/c2ccc(-c3cccc(C(=O)O)c3)o2)C(=O)N1c1nonc1N	30.3%	–	–
O=C(O)c1ccc(-c2ccc(/C=N/NC(=S)NC3CCCCC3)o2)cc1	37.3%	–	–
NC(=S)N/N=C/c1ccc(-c2ccncc2)o1	95.4%	5.15	–
N#Cc1cc(-c2ccc(/C=N/NC(N)=S)o2)ccc1O	107%	5.38	–
O=C(O)c1ccc(-c2ccc(/C=N/NC(=S)Nc3cccc(C(F)(F)F)c3)o2)cc1	38.6%	–	–
O=C(Cn1c2ccccc2c(=O)c2ccccc21)N/N=C/c1ccc(-c2cccc([N+](=O)[O-])c2)o1	26.8%	–	–
O=[N+]([O-])c1cccc(-c2ccc(/C=N/NC(=S)Nc3ccccc3)o2)c1	< 20%	–	–
NC(=S)N/N=C/c1ccc(-c2ccc(C(=O)O)cc2)s1	95.1%	5.24	–
Cc1c(NC(=S)NC(=O)COc2ccccc2)c(=O)n(-c2ccccc2)n1C	< 20%	–	–
COCc1c(Br)c(C)nc(OCC(=O)N/N=C/c2ccc(-c3ccc(Cl)c(C(=O)O)c3)o2)c1C#N	38.3%	–	–
Cc1ccc(OCC(=O)N/N=C/c2ccc(-c3cc([N+](=O)[O-])ccc3Cl)o2)c(C)c1	< 20%	–	–
COCc1cc(C)nc(OCC(=O)N/N=C/c2ccc(-c3cccc(C(=O)O)c3)o2)c1C#N	37.3%	–	–
NC(=S)N/N=C/c1ccc(-c2cnc3ccccc3c2)o1	88.9%	4.99	–
COc1c(C(=O)O)cccc1-c1ccc(/C=N/NC(N)=S)o1	79.8%	–	–
O=C(N/N=C/c1ccc(-c2cccc(C(=O)O)c2)o1)Nc1ccc(Cl)cc1	44.6%	–	–
O=C(Cn1c2ccccc2c(=O)c2ccccc21)N/N=C/c1ccc(-c2ccc([N+](=O)[O-])cc2Cl)o1	24.1%	–	–
NC(=S)N/N=C/c1ccc(-c2ccc(C(=O)O)c(Cl)c2)o1	89%	4.49	–
O=C(O)c1cc(N/N=C/c2ccc(-c3ccc(Cl)c(C(=O)O)c3)o2)ccc1Cl	28.2%	–	–
Cc1cc(C(=O)O)ccc1-c1ccc(/C=N/NC(=S)NCc2ccccc2)o1	55.9%	–	–
NC(=S)N/N=C/c1ccc(-c2ccccc2)o1	100%	5.39	–
Cc1c(NC(=S)N(C)CCC#N)c(=O)n(-c2ccccc2)n1C	< 20%	–	–
COc1ccc(/N=C2/S/C(=C\c3ccc(-c4ccc(Cl)c(C(=O)O)c4)o3)C(=O)N2C)cc1	27.1%	–	–
Cc1c(NC(=S)NC(=O)c2cccc(I)c2)c(=O)n(-c2ccccc2)n1C	< 20%	–	–
N#C/C(=C\c1ccc(-c2cccc(C(=O)O)c2)o1)c1nc2ccccc2[nH]1	< 20%	–	–
Cc1cccc(C(=O)NC(=S)Nc2c(C)n(C)n(-c3ccccc3)c2=O)c1	< 20%	–	–
O=C(Cn1c2ccccc2c(=O)c2ccccc21)N/N=C/c1ccc(-c2ccc([N+](=O)[O-])cc2)o1	30%	–	–
